High-throughput results (PubChem BioAssay)
An excerpt weighted towards active compounds, which were near 2.1% of everything screened.
CDK5 p35 inh: inhibitors of human CDK5/p35 kinase; Q00535+Q15078; inhibition, % at 10 µM; 330,000 compounds, 0.01% hits; Recombinant CDK5/p35, ADP-Glo luminescence, 60 min; AID 488839;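 active means highest replicate inhibition of at least 50% and at least 75% of replicates reaching 50%; inconclusive means only one of the two criteria met; inactive means both criteria failed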;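 further: plate controls were DMSO neutral control for no effect and GW8510 at 10 µM for full effect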
SR-BI DiI-HDL act: SR-BI HDL lipid transfer activation | AID 504775 | activation, % at 12.5 µM | 320,000 compounds, 0.096% hits | CHO ldlA[mSR-BI] cells, DiI-HDL uptake fluorescence, 3 h; 100 = double the neutral-control signal;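 active means mean replicate activation of at least 60% and every replicate at or above 60%; inconclusive means mean or all-replicate condition met, but not both; inactive means mean below 60% and not all replicates reaching 60%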;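 further: 0% = median plate neutral-control signal and 100% = twice that signal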
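Material: SR-BI-overexpressing, LDLR-lacking CHO cells; schedule: compound exposure 3 h, 37 °C; reagent: DiI-labelled HDL at 10 µg/mL final; technique: bottom-read fluorescence, 550/595 nm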
PKA-R2B activ: PKA-R2B complex activation. 340,000 compounds, 0.079% hits. PKA-R2B holoenzyme dissociation, Cy5-IP20 fluorescence polarization; R2B truncated from residue 108, S112A mutant; 0% DMSO only, 100% 113 µM cGMP. activation, % at 11.4 µM;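 active means activation above a cutoff set at the mean over all compounds plus 3 SD, cut at about 18% in these data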;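 further: higher means more holoenzyme dissociation and a rise in polarization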
Target sequence (P31323 whole entry, looked up, other chains not shown, the tested form may be a part): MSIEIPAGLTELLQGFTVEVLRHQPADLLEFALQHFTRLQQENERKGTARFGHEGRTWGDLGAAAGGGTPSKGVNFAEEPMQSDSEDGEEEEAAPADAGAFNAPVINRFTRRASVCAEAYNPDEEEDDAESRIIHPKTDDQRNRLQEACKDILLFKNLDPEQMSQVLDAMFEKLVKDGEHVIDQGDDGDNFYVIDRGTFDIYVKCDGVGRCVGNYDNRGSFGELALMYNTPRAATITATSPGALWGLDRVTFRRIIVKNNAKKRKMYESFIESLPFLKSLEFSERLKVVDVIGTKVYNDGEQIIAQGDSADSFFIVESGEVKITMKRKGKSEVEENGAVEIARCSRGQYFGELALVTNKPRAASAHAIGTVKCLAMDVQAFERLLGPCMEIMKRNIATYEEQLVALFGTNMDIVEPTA
dFosB act-1: enhances mouse delta FosB homodimer DNA binding | P13346 | purified delta FosB, TAMRA-CDK5 oligo fluorescence polarization; percent of positive-control signal above neutral wells | activation, % at 25 µM | 340,000 compounds, 0.99% hits;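 active means mean activation above about 17%, with every replicate also reaching it, limit read from the data, passing the limit was not always enough; inconclusive means only one of the two conditions met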
SR-BI DiI inh: mouse SR-BI HDL lipid transfer inhibition; Q61009; 320,000 compounds, 0.96% hits; inhibition, % at 12.5 µM; AID 488896; ldlA[mSR-BI] CHO cells, DiI-HDL uptake fluorescence, 3 h;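 active means mean replicate inhibition of at least 70% and a set share of replicates each scoring 70 or more; inconclusive means meets just one of the two criteria; inactive means fails both criteria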;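 further: 0% = median of neutral control wells and 100% = median of positive control wells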
PKA-R1A act: activates the PKA-R1A holoenzyme complex | P00514+P68181 | PKA-R1A dissociation, Cy5-IP20 fluorescence polarization; scaled: DMSO 0%, 113 µM cGMP 100% | activation, % at 11.4 µM | 340,000 compounds, 0.083% hits | AID 504707;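 active means percent activation above the mean of all tested compounds plus 3 SD, cut at about 19% in these data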;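 further: higher means more PKAc released from R1A so a rise in polarization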
dFosB act-2: enhances mouse delta FosB homodimer binding to DNA | shares compounds with dFosB act-1 | purified delta FosB, TAMRA-CDK5 oligo fluorescence polarization; normalised: neutral wells 0, positive control 100 | 2,400 tested, under 10 active | activation, % at 24.9 µM;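 active means highest replicate activation at or above 34% and every replicate reaching that threshold; inconclusive means meets only one of the two criteria; inactive means meets neither criterion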;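 further: higher polarization means more probe DNA bound by delta FosB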
Numbers without * were called inactive.

`O=C(Nc1ccc(Cl)c(Cl)c1)c1ccc(Cn2c(=O)[nH]c3ccsc3c2=O)cc1` gave CDK5 p35 inh 1.1, SR-BI DiI-HDL act -20.6, PKA-R2B activ -0.3, dFosB act-1 21.6*, SR-BI DiI inh 20.6, PKA-R1A act -7.0 and dFosB act-2 1.6.
For CS(=O)(=O)c1ccc2nc(NC(=O)c3cccc(NS(=O)(=O)c4ccc(F)c(F)c4)c3)sc2c1 the results were CDK5 p35 inh -1.7, SR-BI DiI-HDL act -0.4, PKA-R2B activ -8.9, dFosB act-1 29.0*, SR-BI DiI inh 0.4, PKA-R1A act -8.3 and dFosB act-2 -8.0.
For Cc1ccc(OCC(=O)c2c(N)n(C)c(=O)n(C)c2=O)c([N+](=O)[O-])n1 the results were CDK5 p35 inh -2.2, SR-BI DiI-HDL act 4.2, PKA-R2B activ 8.7, dFosB act-1 -9.6, SR-BI DiI inh -4.2 and PKA-R1A act -17.4.
Screening C=CCn1c(SCC(=O)NCc2ccc3c(c2)OCO3)nc2scc(-c3ccc(F)cc3)c2c1=O returned CDK5 p35 inh -0.1, SR-BI DiI-HDL act 37.1, PKA-R2B activ 1.1, dFosB act-1 45.4*, SR-BI DiI inh -37.1, PKA-R1A act -4.5 and dFosB act-2 1.4.
For O=C(NNC(=O)c1ccc(Br)s1)c1cccc(Cl)c1 the results were CDK5 p35 inh -0.6, SR-BI DiI-HDL act -1.5, PKA-R2B activ -2.4, dFosB act-1 7.6, SR-BI DiI inh 1.5 and PKA-R1A act 1.5.
CN=c1sc2c(n1C)C(=O)c1ccccc1C2=O was read as CDK5 p35 inh -2.4, SR-BI DiI-HDL act 4.6, PKA-R2B activ -9.3, dFosB act-1 0.3, SR-BI DiI inh -4.6 and PKA-R1A act 10.1.
`COc1ccc(NC(=O)Cn2nnc(C(=O)NCc3cccs3)c2N)cc1Cl` gave CDK5 p35 inh 0.5, SR-BI DiI-HDL act 1.9, PKA-R2B activ -5.8, dFosB act-1 35.3*, SR-BI DiI inh -1.9, PKA-R1A act -0.8 and dFosB act-2 5.3.
Screening Nc1c(C(=O)NCc2cccs2)nnn1CC(=O)Nc1cccc(Cl)c1 returned CDK5 p35 inh 0.2, SR-BI DiI-HDL act 0.5, PKA-R2B activ -4.2, dFosB act-1 20.8*, SR-BI DiI inh -0.5, PKA-R1A act 2.1 and dFosB act-2 -2.3.
CCC(C)C(=O)Nc1nnc(CCc2ccccc2)s1 (configuration not stated) was read as CDK5 p35 inh 0.4, SR-BI DiI-HDL act 21.0, PKA-R2B activ -0.7, dFosB act-1 -5.2, SR-BI DiI inh -21.0 and PKA-R1A act 6.1.
`Cc1ccc(C)c(NC(=O)CN(C)C(=O)c2ccc(-c3cccc(C(F)(F)F)c3)o2)c1` gave CDK5 p35 inh 0.4, SR-BI DiI-HDL act 28.5, PKA-R2B activ -14.8, dFosB act-1 -14.4, SR-BI DiI inh -28.5 and PKA-R1A act 9.9.
COc1ccc2cc(C#N)c(SCC(=O)NNC(=O)Cc3ccccc3)nc2c1 was read as CDK5 p35 inh -1.1, SR-BI DiI-HDL act -14.2, PKA-R2B activ 1.7, dFosB act-1 68.2*, SR-BI DiI inh 14.1, PKA-R1A act -4.8 and dFosB act-2 1.3.
O=C(Cn1nc(C(=O)O)c2ccccc2c1=O)Nc1cccc(Br)c1 was read as CDK5 p35 inh -1.5, PKA-R2B activ -7.2, dFosB act-1 0.0 and PKA-R1A act 0.8.
`COc1ccc(NC(=O)CSc2nc(N)c(C#N)cc2C#N)cc1` gave CDK5 p35 inh -0.1, SR-BI DiI-HDL act 6.0, PKA-R2B activ -1.8, dFosB act-1 -1.5, SR-BI DiI inh -6.0 and PKA-R1A act -9.0.
`Cc1ccccc1C(=O)OCC(=O)N(C)c1c(N)n(Cc2ccccc2)c(=O)[nH]c1=O` gave CDK5 p35 inh -0.3, SR-BI DiI-HDL act 14.0, PKA-R2B activ 0.2, dFosB act-1 -4.4, SR-BI DiI inh -14.0 and PKA-R1A act -11.8.
CCC[C@H](CN[C@@H](CNC)[C@H](C)CC)NCCc1cc(C(F)(F)F)cc(C(F)(F)F)c1 was read as CDK5 p35 inh 1.0, SR-BI DiI-HDL act 36.2, PKA-R2B activ 8.6, dFosB act-1 13.6, SR-BI DiI inh -36.2 and PKA-R1A act 6.8.
CCCn1c(N)c(C(=O)CSc2nc3ncc(Cl)cc3[nH]2)c(=O)n(C)c1=O was read as CDK5 p35 inh 0.3, SR-BI DiI-HDL act -69.5, PKA-R2B activ 9.1, dFosB act-1 27.6*, SR-BI DiI inh 69.5, PKA-R1A act 0.8 and dFosB act-2 5.1.
For COC(=O)CNc1nc(Cl)nc(Nc2ccc(Cl)cc2)n1 the results were CDK5 p35 inh -1.6, SR-BI DiI-HDL act 0.2, PKA-R2B activ -2.8, dFosB act-1 47.8*, SR-BI DiI inh -0.2, PKA-R1A act -5.7 and dFosB act-2 6.7.
`Cc1cccc(/C=N/NC(=O)c2ccc(NC(=O)c3ccc(Cl)cc3)cc2)n1` gave CDK5 p35 inh 0.0, SR-BI DiI-HDL act -76.8, PKA-R2B activ -8.8, dFosB act-1 41.5*, SR-BI DiI inh 76.8*, PKA-R1A act -7.5 and dFosB act-2 6.8.
Screening O=C1C=C(c2cc(F)ccc2F)C[C@@H](c2ccc(F)cc2)C1 returned CDK5 p35 inh -0.4, SR-BI DiI-HDL act -23.5, PKA-R2B activ -0.1, dFosB act-1 -12.4, SR-BI DiI inh 23.4 and PKA-R1A act -22.4.
Screening COc1ccccc1NC(=O)Nc1nnc(CC(=O)Nc2cccc(C)c2)s1 returned CDK5 p35 inh -1.3, PKA-R2B activ 12.5, dFosB act-1 31.6*, PKA-R1A act -5.6 and dFosB act-2 4.5.
COc1cc(C(=O)Nc2nc3ccc(S(C)(=O)=O)cc3s2)cc(OC)c1C was read as CDK5 p35 inh -1.0, SR-BI DiI-HDL act -69.1, PKA-R2B activ -7.0, dFosB act-1 30.1*, SR-BI DiI inh 69.1, PKA-R1A act -8.2 and dFosB act-2 1.4.
`COc1cccc(CNC(=O)CCn2c(=O)c3cccn3c3cccnc32)c1` gave CDK5 p35 inh -1.5, SR-BI DiI-HDL act -33.5, PKA-R2B activ 4.7, dFosB act-1 -4.5, SR-BI DiI inh 33.5 and PKA-R1A act -4.8.
Screening COc1cc2[nH]c(=S)nc(NCc3cccc(Cl)c3)c2cc1OC returned CDK5 p35 inh 1.1, SR-BI DiI-HDL act -31.3, PKA-R2B activ -11.8, dFosB act-1 -7.0, SR-BI DiI inh 31.3 and PKA-R1A act -7.0.
